{"source": "ChEMBL document CHEMBL3862011", "about": "“Neuroprotective effects of benzyloxy substituted small molecule monoamine oxidase B inhibitors in Parkinson's disease” (Bioorg Med Chem, 2016)", "key": {"[1]": {"system": "PC-12", "experiment": "Neuroprotective activity against rotenone-induced apoptosis in rat PC12 cells at 20 uM preincubated for 24 hrs followed by rotenone addition measured after 24 hrs by 7-AAD/annexin V APC staining-based flow cytometric method", "format": "functional, cell-based"}, "[2]": {"system": "PC-12", "experiment": "Neuroprotective activity against 6-OHDA-induced apoptosis in rat PC12 cells assessed as viable cells at 40 uM after 24 hrs by 7-AAD/annexin V APC staining-based flow cytometric method (reference value: […])", "format": "functional", "settings": "PC-12, 24 h, read-out: Activity"}, "[3]": {"system": "PC-12", "experiment": "Neuroprotective activity against 6-OHDA-induced apoptosis in rat PC12 cells assessed as viable cells at 5 uM after 24 hrs by 7-AAD/annexin V APC staining-based flow cytometric method (reference value: […])", "format": "functional", "settings": "PC-12, 24 h, read-out: Activity"}, "[4]": {"system": "PC-12", "experiment": "Neuroprotective activity against 6-OHDA-induced apoptosis in rat PC12 cells assessed as late apoptotic cells at 40 uM after 24 hrs by 7-AAD/annexin V APC staining-based flow cytometric method (reference value: 4.4%)", "format": "functional"}, "[5]": {"system": "PC-12", "experiment": "Neuroprotective activity against rotenone-induced apoptosis in rat PC12 cells assessed as late apoptotic cells at 40 uM after 24 hrs by 7-AAD/annexin V APC staining-based flow cytometric method (reference value: 9.9%)", "format": "functional"}, "[6]": {"experiment": "in vitro", "settings": "PAMPA"}, "[7]": {"system": "PC-12", "experiment": "Neuroprotective activity against 6-OHDA-induced reactive oxygen species accumulation in rat PC12 cells after 24 hrs by DCFH-DA probe-based flow cytometric method", "format": "functional, cell-based", "in_short": "(§1)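 PC12 cells were seeded at 2×10^5 cells/well in six-well plates and cultured with or without various concentrations of test samples for 24 h. After washing, they were loaded with DCFH-DA for 30 min at 37 °C in the dark, washed and harvested. DCF fluorescence read by flow cytometry (ex 488/em 525 nm), reported as mean fluorescence intensity.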"}, "[8]": {"experiment": "Neuroprotective activity against rotenone-induced toxicity in rat PC12 cells assessed as cell survival at 20 uM preincubated for 24 hrs followed by rotenone addition measured after 24 hrs by MTT assay relative to control", "format": "functional", "settings": "PC-12, read-out: Survival", "in_short": "(§2)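 PC12 cells seeded 5×10^3/well, after 24 h given compound at 20 μM for 24 h at 37 °C, then exposed to 6-OHDA (40 μM) or rotenone (1 μM) for 24 h. […] Mean ± SEM of three independent experiments.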"}, "[9]": {"system": "PC-12", "experiment": "Neuroprotective activity against 6-OHDA-induced apoptosis in rat PC12 cells assessed as necrotic cells at 20 uM after 24 hrs by 7-AAD/annexin V APC staining-based flow cytometric method (reference value: 0.6%)", "format": "functional"}, "[10]": {"system": "Mus musculus", "experiment": "Acute toxicity in Kunming mouse assessed as mortality at 2000 mg/kg measured for 14 days", "format": "organism-based", "settings": "in vivo, 336 h", "in_short": "(§3)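 Kunming mice (20 ± 2 g), 10 per group, vehicle control group; fasted overnight, single oral dose in 0.5% CMC-Na suspension. Observed continuously for 4 h, intermittently to 24 h, then occasionally to day 14 for behaviour, mortality, food and water intake and body weight; sacrificed under ether on day 14.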"}, "[11]": {"system": "PC-12", "experiment": "Neuroprotective activity against rotenone-induced apoptosis in rat PC12 cells assessed as early apoptotic cells at 10 uM after 24 hrs by 7-AAD/annexin V APC staining-based flow cytometric method (reference value: 2.2%)", "format": "functional"}, "[12]": {"system": "PC-12", "experiment": "Neuroprotective activity against rotenone-induced apoptosis in rat PC12 cells assessed as necrotic cells at 40 uM after 24 hrs by 7-AAD/annexin V APC staining-based flow cytometric method (reference value: 48.6%)", "format": "functional"}, "[13]": {"system": "PC-12", "experiment": "Neuroprotective activity against rotenone-induced apoptosis in rat PC12 cells assessed as late apoptotic cells at 20 uM after 24 hrs by 7-AAD/annexin V APC staining-based flow cytometric method (reference value: 9.9%)", "format": "functional"}, "[14]": {"system": "PC-12", "experiment": "Neuroprotective activity against rotenone-induced apoptosis in rat PC12 cells assessed as late apoptotic cells at 5 uM after 24 hrs by 7-AAD/annexin V APC staining-based flow cytometric method (reference value: 9.9%)", "format": "functional"}, "[15]": {"system": "PC-12", "experiment": "Neuroprotective activity against rotenone-induced apoptosis in rat PC12 cells assessed as viable cells at 40 uM after 24 hrs by 7-AAD/annexin V APC staining-based flow cytometric method (reference value: 39.3%)", "format": "functional", "settings": "PC-12, 24 h, read-out: Activity"}, "[16]": {"system": "PC-12", "experiment": "Neuroprotective activity against 6-OHDA-induced apoptosis in rat PC12 cells assessed as early apoptotic cells at 40 uM after 24 hrs by 7-AAD/annexin V APC staining-based flow cytometric method (reference value: 42.1%)", "format": "functional"}, "[17]": {"system": "PC-12", "experiment": "Neuroprotective activity against rotenone-induced reactive oxygen species accumulation in rat PC12 cells after 24 hrs by DCFH-DA probe-based flow cytometric method", "format": "functional, cell-based", "in_short": "as §1"}, "[18]": {"experiment": "Neuroprotective activity against 6-OHDA-induced toxicity in rat PC12 cells assessed as cell survival at 20 uM preincubated for 24 hrs followed by 6-OHDA addition measured after 24 hrs by MTT assay relative to control", "format": "functional", "settings": "PC-12, read-out: Survival", "in_short": "as §2"}, "[19]": {"system": "PC-12", "experiment": "Neuroprotective activity against 6-OHDA-induced apoptosis in rat PC12 cells assessed as viable cells at 10 uM after 24 hrs by 7-AAD/annexin V APC staining-based flow cytometric method (reference value: […])", "format": "functional", "settings": "PC-12, 24 h, read-out: Activity"}, "[20]": {"system": "PC-12", "experiment": "Neuroprotective activity against rotenone-induced apoptosis in rat PC12 cells assessed as necrotic cells at 10 uM after 24 hrs by 7-AAD/annexin V APC staining-based flow cytometric method (reference value: 48.6%)", "format": "functional"}, "[21]": {"system": "PC-12", "experiment": "Neuroprotective activity against rotenone-induced apoptosis in rat PC12 cells assessed as late apoptotic cells at 10 uM after 24 hrs by 7-AAD/annexin V APC staining-based flow cytometric method (reference value: 9.9%)", "format": "functional"}, "[22]": {"system": "PC-12", "experiment": "Neuroprotective activity against 6-OHDA-induced toxicity in rat PC12 cells assessed as increase in cell viability after 24 hrs by phase-contrast microscopic method", "format": "functional, cell-based", "in_short": "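PC12 cells were exposed to 5-40 μM test compound together with 40 μM 6-OHDA or 1 μM rotenone for 24 h. Viability was judged from phase-contrast images against untreated controls.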"}, "[23]": {"system": "PC-12", "experiment": "Neuroprotective activity against 6-OHDA-induced apoptosis in rat PC12 cells assessed as early apoptotic cells at 10 uM after 24 hrs by 7-AAD/annexin V APC staining-based flow cytometric method (reference value: 42.1%)", "format": "functional"}, "[24]": {"system": "PC-12", "experiment": "Neuroprotective activity against 6-OHDA-induced apoptosis in rat PC12 cells assessed as early apoptotic cells at 20 uM after 24 hrs by 7-AAD/annexin V APC staining-based flow cytometric method (reference value: 42.1%)", "format": "functional"}, "[25]": {"system": "PC-12", "experiment": "Neuroprotective activity against rotenone-induced apoptosis in rat PC12 cells assessed as early apoptotic cells at 5 uM after 24 hrs by 7-AAD/annexin V APC staining-based flow cytometric method (reference value: 2.2%)", "format": "functional"}, "[26]": {"system": "Mus musculus", "experiment": "Acute toxicity in Kunming mouse assessed as abnormal changes in food consumption at 2000 mg/kg measured for 14 days", "format": "organism-based", "settings": "in vivo, 336 h", "in_short": "as §3"}, "[27]": {"system": "PC-12", "experiment": "Neuroprotective activity against rotenone-induced toxicity in rat PC12 cells assessed as increase in cell survival preincubated for 24 hrs followed by rotenone addition measured after 24 hrs by MTT assay", "format": "functional, cell-based", "in_short": "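PC12 cells in RPMI-1640 with 10% FBS were seeded at 5×10^3 cells/well. After 24 h, compounds at 20 μM were added for 24 h at 37 °C, followed by 6-OHDA (40 μM) or rotenone (1 μM) for 24 h. Viability by MTT (570 nm, reference 630 nm), expressed as percent of untreated control. […] Mean ± SEM.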"}}, "data": [{"smiles": "O=C1CCOc2cc(OCc3ccc(F)cc3)ccc21", "values": [{"measurement": "Activity", "setting": "[1]", "value": "Dose-dependent effect"}, {"measurement": "viability at 40 µM", "setting": "[2]", "value": 90.8, "unit": "%"}, {"measurement": "viability at 5 µM", "setting": "[3]", "value": 69.3, "unit": "%"}, {"measurement": "Activity", "setting": "[4]", "value": 0.2, "unit": "%"}, {"measurement": "Activity", "setting": "[5]", "value": 9.2, "unit": "%"}, {"measurement": "Papp at 16 h, 100 ug/ml", "setting": "[6]", "value": 14.3, "unit": "×10⁻⁶ cm/s"}, {"measurement": "Activity", "setting": "[7]", "value": "Dose-dependent effect"}, {"measurement": "viability at 20 µM", "setting": "[8]", "value": 126, "unit": "%"}, {"measurement": "Activity", "setting": "[9]", "value": 1.1, "unit": "%"}, {"measurement": "Activity", "setting": "[10]", "value": "Non-Toxic"}, {"measurement": "Activity", "setting": "[11]", "value": 5, "unit": "%"}, {"measurement": "Activity", "setting": "[12]", "value": 25.8, "unit": "%"}, {"measurement": "Activity", "setting": "[13]", "value": 9.5, "unit": "%"}, {"measurement": "Activity", "setting": "[14]", "value": 9.3, "unit": "%"}, {"measurement": "viability at 40 µM", "setting": "[15]", "value": 62.1, "unit": "%"}, {"measurement": "Activity", "setting": "[16]", "value": 7, "unit": "%"}, {"measurement": "Activity", "setting": "[17]", "value": "Dose-dependent effect"}, {"measurement": "viability at 20 µM", "setting": "[18]", "value": 134, "unit": "%"}, {"measurement": "viability at 10 µM", "setting": "[19]", "value": 70.7, "unit": "%"}, {"measurement": "Activity", "setting": "[20]", "value": 30.8, "unit": "%"}, {"measurement": "Activity", "setting": "[21]", "value": 16.1, "unit": "%"}, {"measurement": "Activity", "setting": "[22]", "value": "Dose-dependent effect"}, {"measurement": "Activity", "setting": "[23]", "value": 22, "unit": "%"}, {"measurement": "Activity", "setting": "[24]", "value": 10.8, "unit": "%"}, {"measurement": "Activity", "setting": "[25]", "value": 3.3, "unit": "%"}, {"measurement": "Activity", "setting": "[26]", "value": "Non-Toxic"}, {"measurement": "Activity", "setting": "[27]", "value": "Dose-dependent effect"}]}]}
